Assay results reported in paper PMC5613298 (Biochemistry and Biophysics Reports, 2016).
Like-named read-outs stand apart in the source and are kept apart here. Starred links: 1 amine or outer side, 2 acyl side, 3 side chain; linkers in the order of their positions; H or OH if unused. Non-standard residues stand in square brackets, D forms with d. Residues, ends and D or L forms follow the SMILES beside them. Trp(7-aza) = N[C@@H](Cc1c[nH]c2ncccc12)C(=O)O; X1 = O=C([C@H](Cc1n[nH]c2ncccc12)N[*:1])[*:2]

Tests used:
[1] = steady-state absorption and emission spectroscopy, free in solution; format: physicochemical; conditions: for λabs: neutral water; for λem, normal / N(1)-H emission: neutral water (peptides: neutral Tris buffer); for λem, second band (N(2)-H emission) / λem, third band (N(7)-H tautomer emission): neutral water / neutral Tris buffer
Procedure, shortened: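 Absorption recorded on a UV-vis spectrophotometer. Emission recorded on a fluorimeter with wavelength-calibrated excitation and emission response. Peptide concentration was set spectrophotometrically from the extinction coefficient of its single Trp or Trp-analogue residue.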

[2] = time-resolved fluorescence; format: physicochemical
Procedure, shortened: (§1)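 Lifetimes measured by time-correlated single-photon counting, with two sources. One used hydrogen-lamp excitation (about 300 ps resolution). The other used 310 nm third-harmonic excitation from 930 nm femtosecond pulses (82 MHz) with a microchannel-plate detector (about 15 ps resolution). Emission was collected at right angles through a 54.7° polarizer. Decays were fitted to sums of exponentials with the instrument response deconvolved.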

[3] = cited from earlier work
[4] = biological target: T1, bovine brain calmodulin (CaM) (Bos taurus, UniProt P62157); assay: CaM binding by fluorescence titration; conditions: for increase in CaM binding affinity on replacing Trp: relative to Baa (210±10 pM)
[5] = cited from earlier work; remark: listed apart in the source
[6] = biological target: T1, bovine brain calmodulin (CaM); assay: time-resolved fluorescence; format: binding; conditions: peptide-CaM complex, ±0.03 ns uncertainty
Procedure, shortened: as §1

[7] = biological target: T1, bovine brain calmodulin (CaM); assay: steady-state emission spectra upon titration with CaM; format: binding; conditions: for λem, N(1)-H emission: bound to CaM, pH 7.5 Tris buffer; for environment around Trp analogue upon binding CaM: deduced from steady-state emission; for λabs: in presence of CaM
Procedure, shortened: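 Peptide at 1 µM in 5 mM Tris-HCl, pH 7.5, 1.0 mM CaCl₂, 25 °C. CaM added stepwise to 6 µM final, with 1 min stirring and 10 min equilibration per step. Full emission spectra recorded on a calibrated fluorimeter, corrected for dilution, each an average of three replicates. Peptide and CaM concentrations were set from Trp and Tyr absorption extinction coefficients.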

CD spectrum = format: physicochemical; conditions: Fig. S2
[8] = free, neutral water, λmon 320 nm, ±0.03 ns uncertainty
[9] = free, neutral water, λmon 550 nm, ±0.03 ns uncertainty
[10] = free, neutral water, λmon not given, ±0.03 ns uncertainty
[11] = free, neutral water, λmon 380 nm
[12] = free, neutral water, λmon 380 nm, ±0.03 ns uncertainty
[13] = free, neutral water, λmon 540 nm, ±0.03 ns uncertainty

c1cnc2[nH]ncc2c1 [2,7-diazaindole]
λabs [1]: 295 nm
λem, normal / N(1)-H emission [1]: 335 nm
λem, second band (N(2)-H emission) [1]: 370 nm
λem, third band (N(7)-H tautomer emission) [1]: 495 nm
τ [2, 8]: 0.22 ns
τ ([2]; free, neutral water, λmon 400 nm, ±0.03 ns uncertainty): 10.10 ns
τ, decay component [2, 9]: 1.30 ns
τ, rise component [2, 9]: 0.21 ns

c1cnc2[nH]ccc2c1 [7-azaindole]
λabs [1]: 288 nm
λem, normal / N(1)-H emission [1]: 386 nm
τ [2, 10]: 0.91 ns
lifetime ([3]; in DMSO): 9.3 ns
lifetime ([3]; in acetonitrile): 5.7 ns

N[C@@H](Cc1n[nH]c2ncccc12)C(=O)O [(2,7-aza)Trp, 2,7-diazatryptophan]
increase in CaM binding affinity on replacing Trp [4]: 4.7 times
λabs [1]: 300 nm
λem, normal / N(1)-H emission [1]: 340 nm
λem, second band (N(2)-H emission) [1]: 380 nm
λem, third band (N(7)-H tautomer emission) [1]: 500 nm
N(7)-H tautomer emission ([5]; water rich environments): 500 nm
τ [2, 8]: 0.26 ns
percentage of τ component 1 [2, 11]: 12%
percentage of τ component 2 [2, 11]: 88%
τ, component 1 [2, 12]: 0.27 ns
τ, component 2 [2, 12]: 10.07 ns
τ, decay component [2, 13]: 0.58 ns
τ, rise component [2, 13]: 0.26 ns

CC(=O)N[C@@H](CC(C)C)C(=O)N[C@@H](CCCCN)C(=O)N[C@@H](Cc1n[nH]c2ncccc12)C(=O)N[C@@H](CCCCN)C(=O)N[C@@H](CCCCN)C(=O)N[C@@H](CC(C)C)C(=O)N[C@@H](CC(C)C)C(=O)N[C@@H](CCCCN)C(=O)N[C@@H](CC(C)C)C(=O)N[C@@H](CC(C)C)C(=O)N[C@@H](CCCCN)C(=O)N[C@@H](CCCCN)C(=O)N[C@@H](CC(C)C)C(=O)N[C@@H](CC(C)C)C(=O)N[C@@H](CCCCN)C(=O)N[C@@H](CC(C)C)C(=O)NCC(N)=O [(2,7-aza)Trp-Baa] (Ac-LK[X1]KKLLKLLKKLLKLG-NH2)
τ, N(1)-H emission lifetime ([6]; λmon 330 nm): 1.10 ns
Kd [4]: 0.045 ± 0.002 nM
λabs [1]: 300 nm
λem, normal / N(1)-H emission [1]: 340 nm
λem, second band (N(2)-H emission) [1]: 380 nm
λem, third band (N(7)-H tautomer emission) [1]: 500 nm
λem, N(1)-H emission ([7]; 1.0 mM CaCl2): 340 nm
environment around Trp analogue upon binding CaM [7]: water scant environment
λabs [7]: 300 nm
change of N(1)-H emission at 340 nm upon titration with CaM ([7]; pH 7.5 Tris, 1.0 mM CaCl2): increase of the N(1)-H emission
secondary structure by CD (CD spectrum): α-helix structure
τ, N(1)-H emission lifetime ([2]; free peptide in water, λmon 330 nm, ±0.03 ns uncertainty): 0.21 ns

N[C@@H](Cc1c[nH]c2ncccc12)C(=O)O [(7-aza)Trp, 7-azatryptophan]
increase in CaM binding affinity on replacing Trp [4]: 1.9 times
λabs [1]: 289 nm
λem, normal / N(1)-H emission [1]: 400 nm
emission maximum ([5]; in tetrahydrofuran): 350 nm
τ [2, 10]: 0.65 ns

CC(=O)N[C@@H](CC(C)C)C(=O)N[C@@H](CCCCN)C(=O)N[C@@H](Cc1c[nH]c2ncccc12)C(=O)N[C@@H](CCCCN)C(=O)N[C@@H](CCCCN)C(=O)N[C@@H](CC(C)C)C(=O)N[C@@H](CC(C)C)C(=O)N[C@@H](CCCCN)C(=O)N[C@@H](CC(C)C)C(=O)N[C@@H](CC(C)C)C(=O)N[C@@H](CCCCN)C(=O)N[C@@H](CCCCN)C(=O)N[C@@H](CC(C)C)C(=O)N[C@@H](CC(C)C)C(=O)N[C@@H](CCCCN)C(=O)N[C@@H](CC(C)C)C(=O)NCC(N)=O [(7-aza)Trp-Baa] (Ac-LK[Trp(7-aza)]KKLLKLLKKLLKLG-NH2)
τ, normal (N(1)-H) emission lifetime ([6]; λmon 360 nm (text: 358 nm emission)): 7.35 ns
Kd [4]: 0.109 ± 0.005 nM
λabs [1]: 300 nm
λem, normal / N(1)-H emission [1]: 400 nm
λem, N(1)-H emission ([7]; 1.0 mM CaCl2): 358 nm
environment around Trp analogue upon binding CaM [7]: less polar environment
λabs [7]: 300 nm
secondary structure by CD (CD spectrum): α-helix structure
τ, normal (N(1)-H) emission lifetime ([2]; free peptide, neutral Tris buffer, λmon 400 nm, ±0.03 ns uncertainty): 0.65 ns

Ac-LKWKKLLKLLKKLLKLG-NH2 [Baa]
secondary structure by CD (CD spectrum): α-helix structure
